High-throughput results: PubChem BioAssay, Johns Hopkins Ion Channel Center
Kir21 block: Kir2.1 (mouse) channel inhibition; P35561; HEK293-Kir2.1, FluxOR thallium flux fluorescence; hits give low values; B-score at 10 µM; hit rate 0.85% among 310,000; AID 1672;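 active = fluorescence ratio B-score at or below minus 3 SD of library scores, with starting-brightness B-score within 2 SD, cut at about -4.2 in these data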;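 also: channel flux triggered by added potassium and thallium sulfate stimulus; B-score of peak minus minimum fluorescence over baseline after thallium stimulus; more negative B-score means stronger Kir2.1 block with less thallium influx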
hERG rescue: hERG (human) protection from proarrhythmic block. hit rate 0.51% among 310,000. CHO-hERG, FluxOR thallium flux, dofetilide IC70 present. activation (rescue from dofetilide block), less the hit threshold, % at 10 µM;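 active = activation above the mean of controls blocked by dofetilide plus 5 SD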;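 also: thallium influx through hERG after potassium depolarization seen as dye fluorescence rise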
KCNQ1 block: human KCNQ1 channel inhibition. P51787. CHO-K1 KCNQ1, FluxOR thallium flux fluorescence; hits give high values. B-score at 10 µM. hit rate 1.3% among 310,000. AID 2642;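 active = compounds whose thallium flux B-score, printed positive for inhibition, exceeds three library SD while starting fluorescence stays within three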;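 also: channel opened by potassium depolarization with thallium stimulus after 20 min compound exposure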
Target sequence (P51787 whole entry, looked up): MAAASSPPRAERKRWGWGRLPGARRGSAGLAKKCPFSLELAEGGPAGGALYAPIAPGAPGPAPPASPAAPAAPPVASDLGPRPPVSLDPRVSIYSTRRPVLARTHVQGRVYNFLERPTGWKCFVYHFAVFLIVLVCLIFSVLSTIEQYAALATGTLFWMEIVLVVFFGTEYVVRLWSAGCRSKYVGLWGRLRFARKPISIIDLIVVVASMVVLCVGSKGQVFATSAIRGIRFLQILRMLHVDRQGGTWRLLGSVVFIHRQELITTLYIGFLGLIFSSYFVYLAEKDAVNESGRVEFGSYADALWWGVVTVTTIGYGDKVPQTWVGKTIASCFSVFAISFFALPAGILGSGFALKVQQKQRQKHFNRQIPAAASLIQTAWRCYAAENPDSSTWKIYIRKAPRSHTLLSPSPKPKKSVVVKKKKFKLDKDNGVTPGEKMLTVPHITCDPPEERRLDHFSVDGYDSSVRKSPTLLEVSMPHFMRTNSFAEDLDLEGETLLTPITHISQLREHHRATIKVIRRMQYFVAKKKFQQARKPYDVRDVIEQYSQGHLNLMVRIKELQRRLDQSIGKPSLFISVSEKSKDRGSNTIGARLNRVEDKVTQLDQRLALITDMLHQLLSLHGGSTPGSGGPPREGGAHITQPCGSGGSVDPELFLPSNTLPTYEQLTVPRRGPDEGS
KCNK3 inh: human KCNK3 channel inhibition, primary screen; O14649; CHO-KCNK3 thallium flux, FluxOR fluorescence; hits give low values; hit rate 0.84% among 340,000; B-score at 10 µM;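 active = B-score under library mean minus 4 SD, starting fluorescence ratio at most library mean plus 5 SD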;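 also: more negative B-score means stronger inhibition of thallium flux through KCNK3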
KCNQ1 pot: human KCNQ1 channel potentiation or activation. P51787. CHO-K1 KCNQ1, thallium flux FluxOR fluorescence; hits give high values. B-score at 10 µM. hit rate 0.35% among 310,000;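 active = fluorescence ratio B-score, a plate-corrected score, at least three library SD, with initial intensity B-score within 5 SD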
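Material: CHO-K1 cells stably expressing KCNQ1. Medium: assay buffer for compound exposure, DMSO matched across wells. Reagent: K+/Tl+ depolarizing stimulus. Compound dosing: single-concentration screen. Times: 37 °C overnight plating, 90-min dark dye load, 20-min compound pretreatment. Technique: FluxOR Tl+ flux fluorescence.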
KCNK9 inh: blocks the human KCNK9 two-pore domain potassium channel; Q9NPC2; HEK293 KCNK9, FluxOR thallium flux fluorescence; hits give low values; B-score at 10 µM; hit rate 1.2% among 310,000;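 active = ratio B-score over 3 SD below the library mean, with starting fluorescence within 5 SD of its mean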;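 also: negative B-score means less thallium flux so channel inhibition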
Numbers stand for hits; - = inactive; . = no result shown. Compounds with a hit are over-represented: about 3.7% of the library has one in this group of screens.

SMILES | Kir21 block | hERG rescue | KCNQ1 block | KCNK3 inh | KCNQ1 pot | KCNK9 inh
CC(C)CNC(=O)COC(=O)c1ccc2c(c1)C(=O)N(Cc1ccco1)C2=O | - | - | - | - | - | -
Cc1ccc(NC2=C(NC(=O)c3ccccc3)C(=O)c3ccccc3C2=O)cc1Cl | - | - | - | - | - | -
O=C(CSCc1ccco1)Nc1cc(C(F)(F)F)ccc1N1CCOCC1 | - | - | - | - | - | -6.7
N=c1n(CCO)c2ccccc2n1CCOc1ccc(Cl)cc1Cl | -4.4 | - | - | - | - | -
O=C(O)C1C2CCC(O2)C1C(=O)Nc1ccc(OC(F)F)cc1 (stereo unspecified) | - | - | - | - | - | -
C=C(C)CNC(=S)NN=C1c2ccccc2-c2ccccc21 | - | 22.0 | - | - | - | -
Cc1sc2nc(SCc3ccccc3)n(Cc3ccco3)c(=O)c2c1C | - | - | - | - | - | -
O=C(COc1cccc(F)c1)NNC(=O)Cc1ccc(Br)cc1 | . | . | . | - | . | .
COc1ccc(C[C@H]2CN3C(=NC[C@@H]3Cc3ccc(O)cc3)N2C[C@H](C)NC(=O)c2ccc(C)c(Br)c2)cc1 | -7.35 | - | - | - | - | -
COc1ccccc1C(=O)NNC(=O)C(=O)NCc1ccccc1 | - | 10 | - | - | 7 | -
Cc1ccc(-n2nc3ccc(N)cc3n2)c(C)c1 | - | 7.0 | - | - | - | -
O=[N+]([O-])/C=C/c1c(OCc2ccccc2)ccc2ccccc12 | -7.9 | - | - | - | - | -11
O=C(O)c1cc([N+](=O)[O-])ccc1NCCCc1ccccc1 | - | - | 6 | - | - | -
O=C(COc1ccc([N+](=O)[O-])cc1)NNC(=S)NC(=O)c1ccc(Br)cc1 | - | - | 7 | - | - | -
CCCCNCCOCCOc1ccc(Cl)cc1Br | -6.1 | - | - | - | - | -
COc1ccc(NC(=O)C(=O)NNC(=O)c2cccs2)cc1 | - | 6.9 | - | - | - | -
O=C(N/N=C/c1cccnc1)c1cc(-c2ccccc2)nc2ccccc12 | - | - | - | - | - | -
CN(C)CCNC(=O)c1cc2c(s1)-c1ccc(Cl)cc1SC2 | -7.8 | - | - | - | - | -
COc1ccc(/C(C)=N/Nc2ccc(C(=O)O)cc2)c(OC)c1 | - | - | - | - | - | -
Cc1cc(=O)oc2cc(OCC(=O)N3CCN(C(=O)C4COc5ccccc5O4)CC3)c(Cl)cc12 (stereo unspecified) | - | - | - | - | - | -
Cc1csc(NC(=O)C2C3C=CC(C3)C2C(=O)O)n1 (stereo unspecified) | - | 5.4 | - | - | - | -
CCc1ccc(OCC(=O)c2c(O)c3ccccc3oc2=O)cc1 | - | - | - | - | - | -
O=C(COc1ccc(Br)cc1)NCCCN1CCCC1=O | . | . | . | - | . | .
CCN1CCN(S(=O)(=O)c2c(C)[nH]c(C)c2C(=O)N2CCCCC2)CC1 | - | - | - | - | - | -
O=C(CCl)N1CCN2C(=O)c3ccccc3C12c1ccc(Cl)cc1 (stereo unspecified) | -4.6 | - | - | - | - | -
SMILES | Kir21 block | hERG rescue | KCNQ1 block | KCNK3 inh | KCNQ1 pot | KCNK9 inh
CCOC(=O)C1(Cc2cccc(OC)c2)CCN(C/C=C/c2ccc(OC)cc2)CC1 | - | - | 7 | - | - | -
Cc1ccc(C)c(N(CC(=O)N2CCCC2)S(C)(=O)=O)c1 | - | - | - | - | - | -
O=C(CCC1N=C2c3ccccc3N=C(SCc3ccc(Cl)cc3)N2C1=O)NCc1ccco1 (stereo unspecified) | - | - | - | - | - | -7.8
CSc1nnc(N2C(=O)C(O)=C(C(=O)c3ccco3)C2c2cccc(Cl)c2)s1 (stereo unspecified) | - | - | 9 | - | - | -
CCCCn1c(N)c(N(CC)C(=O)COc2ccc(C#N)cc2)c(=O)[nH]c1=O | . | . | . | - | . | .
CCN(Cc1ccccc1)C(=O)CN1C(=O)COc2ccc(S(=O)(=O)N3CCCCCC3)cc21 | - | - | - | - | - | -
CCOc1ccc(-c2c(=O)n(OCC)c3ccccc3[n+]2[O-])cc1 | - | - | - | - | - | -
Cc1ccccc1CN1CCN(C2CCC2)CC1CCO (stereo unspecified) | - | - | - | - | - | -
CSCCC(NC(=O)c1ccccc1)C(=O)OCC(=O)NCc1ccco1 (stereo unspecified) | . | . | . | - | . | .
O=C(NC(=S)N1CCN(c2ccc(Cl)cc2[N+](=O)[O-])CC1)c1cccs1 | - | 6.3 | - | - | 20 | -
